Source: PubChem (several laboratories)
Sampled rows, rich in hits. Any-hit rate of the full collection: about 2.6%.
SKN-1 inh: suppressors of acrylamide-induced Pgst-4::GFP reporter in worms, primary screen, SKN-1 inhibitor project, whole organism, uHTS, GFP/RFP fluorescence ratio, strain VP596; C. elegans VP596 Pgst-4::GFP/RFP ratio, 24 h; inhibition, % at 21.8 µM; 0.49% of 360,000 active; AID 624304, 2012;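 active = interference check ratio from 0.5 to 1.5 plus GFP to RFP signal ratio inhibition reaching or exceeding a fixed threshold, cut at about 30% in these data, passing the limit was not always enough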
Rce1 inh: yeast Rce1p protease inhibitors, primary screen, biochemical, fluorescence, cell-free homogeneous. yeast membranes, quenched prenylated peptide cleavage fluorescence. AID 2563, 2010. calls only. CAAX prenyl protease 2 (Saccharomyces cerevisiae (strain ATCC 204508 / S288c)), Q03530. 0.27% of 290,000 active;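 active = fall in fluorescence gain of 50% or more versus controls, with final raw signal at or below 3038400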;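 note: plate controls were neutral control wells for no effect and wells lacking membranes for full effect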
Myeloid diff MLP: induction of myeloid progenitor differentiation, primary screen, cell-based, flow cytometry, MLPCN library | 1% of 360,000 active | calls only at 10 µM | AID 624256, 2012 | ER-HoxA9 myeloid progenitors, lysozyme-GFP differentiation;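 active = normalized GFP-positive differentiation at or above the plate's own cutoff, the solvent-only control mean plus 3 SD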;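 note: cells exposed to compound for four days before flow analysis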
T cell HTS: modulators of CD8 T cell-vesicle binding, primary screen, mouse 2C CD8+ T cells, flow cytometry. 2C CD8+ T cell-vesicle binding; hits give low values. response (vesicle binding), % at 7 µM. AID 2052, 2009. 0.068% of 330,000 active;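 active = response, share of CD8 T cells binding vesicles, and their 90th percentile fluorescence all below set limits, cut at about 80% in these data, passing the limit was not always enough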;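 note: values below 100% mean blocked vesicle binding to the CD8+ T cells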
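System: murine 2C transgenic CD8+ T lymphocytes; also added: QL9-loaded Drosophila micro-vesicles; times: binding 1.5 h at 37 °C; measured by: flow cytometry, PE anti-B7-1 (FL2) versus Alexa647 anti-CD8 (FL8), PFA-fixed; control set: Peptide-free naked vesicles (low) and QL9 vesicles with 0.7% DMSO vehicle (high)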
GRK2 inh: compounds blocking aptamer binding on GRK2 – biochemical, human GRK2, bead flow cytometry, HTS, primary screen; Beta-adrenergic receptor kinase 1 (Homo sapiens), P25098; FAM-aptamer displacement from GRK2; inhibition of aptamer binding, % at 10 µM; 0.59% of 330,000 active; AID 488847, 2010;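 active = inhibition of aptamer binding above 40%, roughly 3 SD of noise, on plates passing a quality check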;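 note: median bead fluorescence of bound FAM aptamer so fluorescent compounds give negative values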
Target sequence (P25098 whole entry, looked up): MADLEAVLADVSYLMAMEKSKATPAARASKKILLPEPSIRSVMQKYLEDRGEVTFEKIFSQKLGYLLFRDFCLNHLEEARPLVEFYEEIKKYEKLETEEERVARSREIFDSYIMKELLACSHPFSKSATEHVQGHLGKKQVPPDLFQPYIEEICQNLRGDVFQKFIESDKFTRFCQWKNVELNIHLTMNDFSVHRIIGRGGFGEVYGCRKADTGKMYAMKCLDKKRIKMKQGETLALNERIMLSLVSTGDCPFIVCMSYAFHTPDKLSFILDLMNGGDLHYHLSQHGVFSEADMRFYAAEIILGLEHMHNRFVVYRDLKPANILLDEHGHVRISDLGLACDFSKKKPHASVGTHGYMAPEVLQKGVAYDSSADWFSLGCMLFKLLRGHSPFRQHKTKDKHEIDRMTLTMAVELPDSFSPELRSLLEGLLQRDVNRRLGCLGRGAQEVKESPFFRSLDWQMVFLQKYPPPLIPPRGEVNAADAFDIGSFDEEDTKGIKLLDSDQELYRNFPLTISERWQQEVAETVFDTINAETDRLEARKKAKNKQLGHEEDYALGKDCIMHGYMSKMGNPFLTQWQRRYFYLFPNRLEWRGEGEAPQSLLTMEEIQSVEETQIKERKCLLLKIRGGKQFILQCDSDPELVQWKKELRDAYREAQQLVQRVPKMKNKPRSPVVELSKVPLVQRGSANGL
Rin1-Abl PPI inh: inhibitors of Rin1-Abl protein binding, primary screen, biochemical, TR-FRET; Tyrosine-protein kinase ABL1 (Homo sapiens) + Ras and Rab interactor 1 (Homo sapiens), …; inhibition, % at 7.35 µM; 0.4% of 360,000 active; AID 588664, 2011; in the data active = inhibition above about 5%, passing the limit was not always enough
GRK2 CP1: GRK2 aptamer-displacing inhibitors, retest, confirmation, biochemical, cherry pick 1, bead flow cytometry. aptamer displacement, % at 10 µM. bead-bound GRK2, FAM-aptamer displacement. 4% of 2,000 active. shares compounds with GRK2 inh;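 active = aptamer displacement above 40%, near three times the noise of non-fluorescent compounds, on plates passing quality checks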;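 note: negative values mostly reflect intrinsic compound fluorescence rather than true enhancement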
Aptamer quench 1: fluorescent aptamer quenching in GRK2 counter-screen dose response | fluorescence change (kMESF span), kMESF (test concentration not listed) | AID 504521 | shares compounds with GRK2 inh | 110 tested, under 10 active | Fluorescent RNA aptamer beads, flow cytometry; hits give high values;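 active = compounds whose bead fluorescence drops by more than 37 kMESF across the dose range, marking them as dye quenchers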
Aptamer quench SP: counter-screen for GRK2 aptamer inhibitors: fluorescent aptamer quenchers. shares compounds with GRK2 inh. Carboxyfluorescein RNA aptamer on beads, flow cytometry quenching; hits give low values. fluorescence response (% of DMSO), % at 10 µM. 2,000 tested, under 10 active. AID 504580;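 active = compounds that quench the bead-bound fluorescent RNA probe, cutting fluorescence to under half of the solvent control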;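 note: counterscreen run without GRK2 so only probe quenching by compound is measured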
GRK2 CP2: GRK2 aptamer-displacing inhibitors, hit retest, confirmation, biochemical, cherry pick 2, bead flow cytometry; shares compounds with GRK2 inh; bead-bound GRK2, FAM-aptamer displacement; inhibition of aptamer binding, % at 10 µM; 360 tested, under 10 active; AID 504782, 2011;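 active = inhibition of aptamer binding above 40%, about triple the noise seen with nonglowing compounds, on plates passing quality control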;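 note: negative values mostly come from compounds that fluoresce themselves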
Aptamer quench 2: fluorescence quenching of FAM-labeled RNA aptamer, dose response, artefact control for GRK2 aptamer inhibitor project, biochemical, flow cytometry, cherry pick 2; shares compounds with GRK2 inh; Streptavidin beads; change in fluorescence (kMESF span), kMESF (test concentration not listed); 25 tested, under 10 active; AID 504819, 2011;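 active = compounds quenching the bead-bound labeled aptamer, with fluorescence dropping by more than 37 kMESF over the dose range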
FAM quench SP: quenches fluorescent RNA aptamer, GRK2 hit artifact | shares compounds with GRK2 inh | carboxyfluorescein RNA aptamer beads, flow cytometry quenching; hits give low values | fluorescence response vs DMSO, % at 10 µM | 360 tested, under 10 active;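 active = response vs DMSO under 50%, meaning signal dropped by over half, treated as fluorescence quencher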;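 note: labelled aptamer on streptavidin beads without GRK2 as a quench counter-screen; 100% = bead fluorescence of DMSO wells and lower means quenching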
FAM quench PS1: quenchers of FAM-labeled RNA aptamer fluorescence, dose response, artefact control for GRK2 aptamer binding project, biochemical, powder set 1, flow cytometry; shares compounds with GRK2 inh; Bead-bound FAM RNA aptamer fluorescence quenching; hits give low values; fluorescence ratio to DMSO, % at 11.1 µM; 35 tested, under 10 active;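 active = compounds that dim the fluorescent label, raw bead signal shifting by over 33 units between lowest and highest dose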
Active calls of the source: *; i = inactive; . = not tested or not shown.

SMILES	SKN-1 inh	Rce1 inh	Myeloid diff MLP	T cell HTS	GRK2 inh	Rin1-Abl PPI inh	GRK2 CP1	Aptamer quench SP	others
C=CCN1C(=O)/C(=C/c2ccc(-c3ccc(F)cc3)o2)SC1=S	23.8	i	i	372.0	43.0*	1.0	28.7	103.5
COc1ccc(Cl)cc1N(CC(=O)Nc1ccccc1C(=O)NCc1ccco1)S(C)(=O)=O	0.4	i	i	240.1	20.0	0.6	-0.4	100.9
CC(C)(C)c1ccc(-n2ncc3c2CCCC3NC(=O)c2ccco2)cc1 (centres undefined)	0.6	.	i	.	.	-0.4	.	.
c1ccc2c(c1)ncc1cccn12	16.8	i	i	377.8	0.0	-1.9	.	.
CCN(CC)c1ccc(NC(=O)CCS(=O)(=O)c2ccc(Br)cc2)c(C)c1	13.1	i	i	32.7	83.0*	-0.4	72.8*	91.4	Aptamer quench 1=54.7*;Aptamer quench 2=4.6;FAM quench PS1=98.0
O=C(NS(=O)(=O)Oc1ccc(F)cc1F)OC[C@@H]1CCCN2CCCCC12 (some centres undefined)	-10.0	i	i	162.5	1.0	1.9	.	.
Cc1cc(C)c2nc(-c3ccccn3)cc(C(=O)Nc3ccc(S(=O)(=O)Nc4cc(C)on4)cc3)c2c1	4.3	i	i	345.8	0.0	-0.7	-3.8	95.0
O=C(Oc1cccc2ccccc12)C1CC1	4.3	i	i	167.6	4.0	3.0	.	.
CCN1CCCC1Cn1cnc2c([nH]c3ccc(Cl)cc32)c1=O (centres undefined)	-7.9	i	i	260.3	92.0*	-7.0	-0.6	102.1
COc1ccc(OCCN2CCN(C(=O)c3ccc(OC(F)F)c(OC)c3)CC2)cc1	6.4	i	i	258.8	56.0*	1.5	-0.4	102.8
Cc1ccc(S(=O)(=O)CCC(=O)NC2CCCC2)cc1	16.8	i	i	179.8	0.0	-0.4	.	.	GRK2 CP2=-0.5;FAM quench SP=100.0
COCCNC(=O)c1ccccc1N(Cc1ccccc1)S(=O)(=O)c1ccc(C)cc1	12.1	i	i	426.8	15.0	0.2	-1.4	98.7
CCCn1c(=N)c(C(=O)NCc2ccc3c(c2)OCO3)cc2c(=O)n3cccc(C)c3nc21	-3.8	i	i	674.2	78.0*	-4.1	-2.4	93.5
Cc1cc2cc(CNC(=O)c3ccc(Br)o3)ccc2n1C	40.2	i	i	287.5	73.0*	6.4	7.5	80.1
Cc1ccc(CNC(=O)CN2CCN(c3ccc(F)cc3)CC2)cc1	6.8	i	i	154.8	43.0*	2.5	2.3	97.4
O=C(CCS(=O)(=O)c1ccc(Br)cc1)NCc1ccc(F)cc1	-3.0	i	i	207.1	87.0*	-0.1	.	.	GRK2 CP2=53.6*;Aptamer quench 2=0.5;FAM quench SP=102.0
COC(=O)[C@H](C)NC(=O)NCc1ccccc1	2.8	i	.	229.5	2.0	-2.1	.	.
COc1ccc(CCNC(=O)CCS(=O)(=O)c2ccc(Br)cc2)cc1OC	-5.0	i	i	446.8	20.0	7.5	13.2	94.8	Aptamer quench 1=7.4;FAM quench PS1=100.0
O=C(CCN1C(=O)/C(=C\c2ccccc2Cl)SC1=S)Nc1cccnc1	-0.3	i	i	591.4	3.0	-0.3	.	.
NC(=O)c1ccsc1NC(=O)CS(=O)(=O)c1ccccc1	15.8	i	i	i	0.0	7.1	.	.	GRK2 CP2=9.2;FAM quench SP=98.0
CC(OC(=O)c1ccc([N+](=O)[O-])s1)C(=O)NC1CCCCC1C (centres undefined)	0.2	.	i	348.8	33.0	1.8	2.5	96.4
CC(C)CC(=O)N1CCN(c2ccc([N+](=O)[O-])c(NCc3ccccc3)c2)CC1	-10.1	i	i	455.6	0.0	-7.0	.	.
COc1ccc(N=Cc2nc(-c3ccccc3)oc2OC(C)=O)cc1	4.8	i	i	236.3	73.0*	-1.5	1.0	96.8
COc1cccc(CC2(CO)CCCN(Cc3cn[nH]c3-c3cc(C)ccc3C)C2)c1 (centres undefined)	0.5	i	i	365.9	0.0	-0.5	2.8	97.4
O=C(COC(=O)c1cc(=O)[nH]c2ccccc12)NC(=O)c1ccccc1	20.1	i	i	370.1	68.0*	-0.4	-2.9	109.6
Nc1cc(=O)[nH]c(=O)n1CCCc1ccccc1	16.7	i	i	186.9	3.0	-1.9	.	.
CC(=O)c1cccc(NC(=S)N2c3ccccc3CC2C)c1 (centres undefined)	3.2	i	i	551.2	0.0	4.7	.	.
COC(=O)CCC(=O)Nc1ccc(S(=O)(=O)Nc2cc(OC)nc(OC)n2)cc1	4.0	i	i	389.6	38.0	3.2	2.5	98.2
COc1cc([N+](=O)[O-])cc2sc(NC(C)=O)nc12	1.1	i	i	373.3	66.0*	-3.8	0.3	95.5
Cc1cccc(NC(=O)CCS(=O)(=O)c2ccc(Cl)cc2)c1	10.3	i	i	213.8	3.0	2.1	.	.	GRK2 CP2=0.0;FAM quench SP=100.0
